From ChEMBL document CHEMBL4828711, “Development of a selective matrix metalloproteinase 13 (MMP-13) inhibitor for the treatment of Osteoarthritis” (Eur J Med Chem, 2021)
Blank lines part the entries; values can stand above or below the compound they belong to. Activity calls are given as the source filed them. The calls are words filed in the database; no cut-off is given here.

What was measured:
[1] = Stability in rat liver microsomes; format: ADME, Microsome
Summary of the method: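 Rat liver microsomes at 0.3 mg/ml protein with 1 μM compound, in 100 mM potassium phosphate pH 7.4, 2 mM NADPH, 3 mM MgCl2. Incubated in duplicate for 60 min at 37 °C with shaking, with a duplicate NADPH-free control. Sampled at T=0 and 60 min into cold acidified acetonitrile with internal standards. Percent parent remaining measured by LC-MS/MS (ESI, MRM).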

[2] = Stability in rat liver microsomes assessed as parent compound remaining at 1 uM measured after 60 mins in presence of NADPH by LC-MS/MS analysis; format: ADME, Microsome; conditions: read-out: Stability
Summary of the method: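 Compound at 1 μM was incubated with 0.3 mg/ml rat liver microsomes in 100 mM potassium phosphate pH 7.4 with 2 mM NADPH and 3 mM MgCl2, in duplicate at 37 °C for 60 min. A control without NADPH was run alongside. Samples at 0 and 60 min were quenched in cold acidified acetonitrile with internal standards, and percent parent remaining was measured by LC-MS/MS.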

[3] = molecular target: T1, Collagenase 3 (Homo sapiens, UniProt P45452); assay: Inhibition of MMP13 (unknown origin)
Summary of the method: (§1)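 FRET assay with the catalytic domain of recombinant human MMP and a 5-FAM/QXL520 peptide substrate. Buffer was HEPES pH 7.5 with CaCl2, 0.01% Brij-35, 0.1 mg/ml BSA and 5% DMSO. Enzyme and compound were preincubated 10 min, then substrate was added. Fluorescence (ex 490/em 520 nm) was read every 5 min for 2 h at room temperature, and the initial linear slope was used. Curves had 12 doses, 3-fold dilutions from 100 μM, run in duplicate and averaged.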

[4] = molecular target: Macrophage metalloelastase (Homo sapiens, UniProt P39900); assay: Inhibition of recombinant human MMP12 using QXL520-gamma-Abu-Pro-Cha-Abu-Smc-His-Ala-Dab(5-FAM)-Ala-Lys-NH2 as substrate measured every 5 mins for 2 hrs by FRET assay; summary of the method: as §1
Macrophage metalloelastase, sequence (P39900 whole entry): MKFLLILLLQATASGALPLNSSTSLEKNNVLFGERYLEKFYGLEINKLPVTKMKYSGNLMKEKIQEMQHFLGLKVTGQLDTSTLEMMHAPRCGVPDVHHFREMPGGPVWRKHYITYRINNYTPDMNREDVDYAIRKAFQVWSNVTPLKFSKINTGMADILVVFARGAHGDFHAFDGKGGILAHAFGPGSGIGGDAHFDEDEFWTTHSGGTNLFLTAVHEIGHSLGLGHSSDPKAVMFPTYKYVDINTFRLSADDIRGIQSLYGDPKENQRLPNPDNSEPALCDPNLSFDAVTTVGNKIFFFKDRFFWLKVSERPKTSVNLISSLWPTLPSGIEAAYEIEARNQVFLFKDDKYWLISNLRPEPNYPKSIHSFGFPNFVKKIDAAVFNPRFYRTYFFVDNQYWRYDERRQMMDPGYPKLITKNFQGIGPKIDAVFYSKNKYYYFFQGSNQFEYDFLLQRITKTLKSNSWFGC

[5] = molecular target: Stromelysin-2 (Homo sapiens, UniProt P09238); assay: Inhibition of recombinant human MMP10 using QXL520-gamma-Abu-Pro-Cha-Abu-Smc-His-Ala-Dab(5-FAM)-Ala-Lys-NH2 as substrate measured every 5 mins for 2 hrs by FRET assay
Stromelysin-2, sequence (P09238 whole entry): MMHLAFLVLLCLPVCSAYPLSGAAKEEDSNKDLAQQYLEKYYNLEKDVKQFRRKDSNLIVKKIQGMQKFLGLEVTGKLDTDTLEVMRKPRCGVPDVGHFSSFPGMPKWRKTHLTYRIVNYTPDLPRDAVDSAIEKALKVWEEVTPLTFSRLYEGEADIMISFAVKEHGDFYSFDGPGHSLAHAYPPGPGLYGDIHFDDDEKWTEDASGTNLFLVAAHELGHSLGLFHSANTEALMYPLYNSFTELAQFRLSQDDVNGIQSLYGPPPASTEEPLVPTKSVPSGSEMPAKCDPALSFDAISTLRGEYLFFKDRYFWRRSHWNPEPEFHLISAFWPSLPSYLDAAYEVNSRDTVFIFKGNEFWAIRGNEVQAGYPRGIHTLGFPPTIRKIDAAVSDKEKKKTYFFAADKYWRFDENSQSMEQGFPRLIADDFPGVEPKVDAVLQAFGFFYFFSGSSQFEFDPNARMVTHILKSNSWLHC

[6] = molecular target: Matrix metalloproteinase-9 (Homo sapiens, UniProt P14780); assay: Inhibition of recombinant human MMP9 using QXL520-gamma-Abu-Pro-Cha-Abu-Smc-His-Ala-Dab(5-FAM)-Ala-Lys-NH2 as substrate measured every 5 mins for 2 hrs by FRET assay; summary of the method: as §1
Matrix metalloproteinase-9, sequence (P14780 whole entry): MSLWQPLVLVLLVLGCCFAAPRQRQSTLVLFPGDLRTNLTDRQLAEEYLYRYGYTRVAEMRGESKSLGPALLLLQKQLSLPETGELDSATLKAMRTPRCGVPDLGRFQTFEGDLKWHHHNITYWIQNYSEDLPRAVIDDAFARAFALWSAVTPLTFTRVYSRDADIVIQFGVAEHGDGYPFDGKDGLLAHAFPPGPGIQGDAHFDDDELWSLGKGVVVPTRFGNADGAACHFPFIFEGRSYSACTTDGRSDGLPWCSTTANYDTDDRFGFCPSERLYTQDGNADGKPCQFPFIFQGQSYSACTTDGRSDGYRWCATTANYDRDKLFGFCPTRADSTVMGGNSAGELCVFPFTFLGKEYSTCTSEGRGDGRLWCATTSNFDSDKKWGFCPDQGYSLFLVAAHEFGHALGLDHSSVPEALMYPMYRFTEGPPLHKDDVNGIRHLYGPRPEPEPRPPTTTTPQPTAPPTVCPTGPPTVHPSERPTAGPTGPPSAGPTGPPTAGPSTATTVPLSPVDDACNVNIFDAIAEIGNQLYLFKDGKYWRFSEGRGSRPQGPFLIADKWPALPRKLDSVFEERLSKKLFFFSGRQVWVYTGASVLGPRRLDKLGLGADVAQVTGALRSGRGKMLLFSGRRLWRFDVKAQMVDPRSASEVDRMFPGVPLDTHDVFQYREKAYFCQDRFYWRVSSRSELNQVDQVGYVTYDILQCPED

[7] = molecular target: Neutrophil collagenase (Homo sapiens, UniProt P22894); assay: Inhibition of recombinant human MMP8 using QXL520-gamma-Abu-Pro-Cha-Abu-Smc-His-Ala-Dab(5-FAM)-Ala-Lys-NH2 as substrate measured every 5 mins for 2 hrs by FRET assay; summary of the method: as §1
Neutrophil collagenase, sequence (P22894 whole entry): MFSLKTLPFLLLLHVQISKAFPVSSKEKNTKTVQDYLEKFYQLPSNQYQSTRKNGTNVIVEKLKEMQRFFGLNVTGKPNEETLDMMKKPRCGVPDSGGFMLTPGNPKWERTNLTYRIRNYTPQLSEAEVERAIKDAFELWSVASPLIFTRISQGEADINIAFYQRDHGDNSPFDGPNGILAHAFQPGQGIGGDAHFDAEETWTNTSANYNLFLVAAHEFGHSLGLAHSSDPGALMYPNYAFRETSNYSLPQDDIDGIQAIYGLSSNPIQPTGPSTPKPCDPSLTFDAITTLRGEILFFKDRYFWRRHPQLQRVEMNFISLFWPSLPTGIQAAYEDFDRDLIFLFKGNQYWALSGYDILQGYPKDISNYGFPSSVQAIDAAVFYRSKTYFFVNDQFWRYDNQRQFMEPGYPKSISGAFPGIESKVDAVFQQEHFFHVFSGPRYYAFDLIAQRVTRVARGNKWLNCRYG

[8] = molecular target: T2, Matrilysin (Homo sapiens, UniProt P09237); assay: Inhibition of recombinant human MMP7 using QXL520-gamma-Abu-Pro-Cha-Abu-Smc-His-Ala-Dab(5-FAM)-Ala-Lys-NH2 as substrate measured every 5 mins for 2 hrs by FRET assay; summary of the method: as §1
T2 sequence (P09237 whole entry): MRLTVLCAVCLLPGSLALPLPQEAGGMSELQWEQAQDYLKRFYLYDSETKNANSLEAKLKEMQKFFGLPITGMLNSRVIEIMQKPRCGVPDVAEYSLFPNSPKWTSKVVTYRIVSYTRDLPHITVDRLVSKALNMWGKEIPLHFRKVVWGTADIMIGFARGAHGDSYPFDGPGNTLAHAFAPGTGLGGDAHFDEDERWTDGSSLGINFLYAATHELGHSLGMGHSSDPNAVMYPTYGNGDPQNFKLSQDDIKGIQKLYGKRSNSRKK

[9] = molecular target: Stromelysin-1 (Homo sapiens, UniProt P08254); assay: Inhibition of recombinant human MMP3 using QXL520-gamma-Abu-Pro-Cha-Abu-Smc-His-Ala-Dab(5-FAM)-Ala-Lys-NH2 as substrate measured every 5 mins for 2 hrs by FRET assay; summary of the method: as §1
Stromelysin-1, sequence (P08254 whole entry): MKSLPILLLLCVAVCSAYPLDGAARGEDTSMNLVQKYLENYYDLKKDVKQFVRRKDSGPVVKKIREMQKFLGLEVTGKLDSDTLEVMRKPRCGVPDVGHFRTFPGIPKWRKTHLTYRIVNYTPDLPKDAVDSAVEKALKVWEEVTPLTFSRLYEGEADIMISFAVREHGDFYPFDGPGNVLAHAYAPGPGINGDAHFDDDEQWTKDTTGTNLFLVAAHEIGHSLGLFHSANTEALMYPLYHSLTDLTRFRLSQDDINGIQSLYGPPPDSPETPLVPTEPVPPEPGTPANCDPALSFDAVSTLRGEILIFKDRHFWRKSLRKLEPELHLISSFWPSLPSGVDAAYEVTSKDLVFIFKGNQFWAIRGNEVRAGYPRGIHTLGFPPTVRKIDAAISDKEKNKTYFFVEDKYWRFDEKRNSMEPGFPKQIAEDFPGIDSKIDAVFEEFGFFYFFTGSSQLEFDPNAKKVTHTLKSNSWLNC

[10] = molecular target: 72 kDa type IV collagenase (Homo sapiens, UniProt P08253); assay: Inhibition of recombinant human MMP2 using QXL520-gamma-Abu-Pro-Cha-Abu-Smc-His-Ala-Dab(5-FAM)-Ala-Lys-NH2 as substrate measured every 5 mins for 2 hrs by FRET assay; summary of the method: as §1
72 kDa type IV collagenase, sequence (P08253 whole entry): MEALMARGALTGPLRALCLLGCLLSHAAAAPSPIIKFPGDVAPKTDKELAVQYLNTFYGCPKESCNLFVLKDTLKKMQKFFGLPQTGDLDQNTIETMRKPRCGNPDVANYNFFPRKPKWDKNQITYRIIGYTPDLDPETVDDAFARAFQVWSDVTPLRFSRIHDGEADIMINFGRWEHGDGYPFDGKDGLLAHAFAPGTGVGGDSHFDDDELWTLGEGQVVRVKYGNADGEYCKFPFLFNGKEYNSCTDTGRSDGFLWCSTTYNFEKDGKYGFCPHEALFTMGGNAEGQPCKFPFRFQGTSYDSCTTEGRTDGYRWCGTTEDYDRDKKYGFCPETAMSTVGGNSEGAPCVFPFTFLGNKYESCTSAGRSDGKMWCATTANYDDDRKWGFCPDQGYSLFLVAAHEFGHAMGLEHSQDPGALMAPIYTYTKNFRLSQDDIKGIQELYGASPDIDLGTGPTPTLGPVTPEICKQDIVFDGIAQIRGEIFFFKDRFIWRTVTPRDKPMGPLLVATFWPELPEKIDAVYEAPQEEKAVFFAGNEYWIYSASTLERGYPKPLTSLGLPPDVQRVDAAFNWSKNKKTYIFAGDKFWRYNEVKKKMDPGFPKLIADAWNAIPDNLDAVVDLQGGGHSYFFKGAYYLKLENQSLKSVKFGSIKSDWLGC

[11] = molecular target: T3, Interstitial collagenase (Homo sapiens, UniProt P03956); assay: Inhibition of recombinant human MMP1 using QXL520-gamma-Abu-Pro-Cha-Abu-Smc-His-Ala-Dab(5-FAM)-Ala-Lys-NH2 as substrate measured every 5 mins for 2 hrs by FRET assay; summary of the method: as §1
T3 sequence (P03956 whole entry): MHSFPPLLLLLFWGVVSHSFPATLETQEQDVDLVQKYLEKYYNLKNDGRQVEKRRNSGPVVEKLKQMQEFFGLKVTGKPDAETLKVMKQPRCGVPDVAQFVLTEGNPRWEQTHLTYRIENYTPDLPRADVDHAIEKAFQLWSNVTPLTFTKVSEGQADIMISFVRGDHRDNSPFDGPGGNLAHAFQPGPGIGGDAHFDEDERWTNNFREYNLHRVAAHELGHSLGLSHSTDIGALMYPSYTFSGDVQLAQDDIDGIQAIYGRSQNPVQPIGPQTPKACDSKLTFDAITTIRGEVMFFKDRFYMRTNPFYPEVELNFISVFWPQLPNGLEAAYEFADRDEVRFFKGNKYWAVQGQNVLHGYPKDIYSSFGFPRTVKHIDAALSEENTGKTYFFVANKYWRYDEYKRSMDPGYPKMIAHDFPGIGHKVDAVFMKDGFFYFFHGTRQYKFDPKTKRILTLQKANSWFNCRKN

[12] = molecular target: T1, Collagenase 3; assay: Inhibition of recombinant human MMP13 using QXL520-gamma-Abu-Pro-Cha-Abu-Smc-His-Ala-Dab(5-FAM)-Ala-Lys-NH2 as substrate measured every 5 mins for 2 hrs by FRET assay
Summary of the method: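 Catalytic domain of human recombinant MMP-13. Buffer: HEPES pH 7.5, CaCl2, 0.01% Brij-35, 0.1 mg/ml BSA and 5% DMSO. Compound was preincubated with enzyme for 10 min before substrate addition. Fluorescence (ex 490, em 520 nm) was read at room temperature. IC50 came from initial linear slopes over 12 doses, 3-fold dilutions from 100 μM, in duplicate, reported as the mean.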

[13] = molecular target: Matrix metalloproteinase-14 (Homo sapiens, UniProt P50281); assay: Inhibition of recombinant human MMP14 using QXL520-gamma-Abu-Pro-Cha-Abu-Smc-His-Ala-Dab(5-FAM)-Ala-Lys-NH2 as substrate measured every 5 mins for 2 hrs by FRET assay; summary of the method: as §1
[14] = system: Rattus norvegicus; assay: Chondro-protective activity in MIA-induced Sprague-Dawley rat osteoarthritis model assessed as reduction in proteoglycan loss on MTP at 1 mg, ia administered once per week for 3 weeks starting from 5 days post MIA treatment and measured after 26 days post MIA injection; format: functional; set-up: scale not given: the % may be the effect or the level left
Summary of the method: (§2)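 Male Sprague-Dawley rats (175–200 g) received 2 mg MIA in 40 μl into the right knee. Saline suspensions were given intra-articularly on days 5, 12 and 19, with 8 rats per group and 5 naive rats. Right knees were taken on day 26, then formalin-fixed, decalcified, paraffin-sectioned and toluidine blue-stained. A veterinary pathologist scored cell loss (area without viable chondrocytes), proteoglycan loss (staining intensity), bone resorption and osteophytes. Statistics were ANOVA or Kruskal-Wallis with post-tests versus vehicle.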

[15] = system: Rattus norvegicus; assay: Chondro-protective activity in MIA-induced Sprague-Dawley rat osteoarthritis model assessed as reduction in cell loss on lateral tibial plateau at 1 mg, ia administered once per week for 3 weeks starting from 5 days post MIA treatment and measured after 26 days post MIA injection; format: functional; set-up: scale not given: the % may be the effect or the level left; summary of the method: as §2
[16] = system: Rattus norvegicus; assay: Chondro-protective activity in MIA-induced Sprague-Dawley rat osteoarthritis model assessed as reduction in proteoglycan loss on LTP at 1 mg, ia administered once per week for 3 weeks starting from 5 days post MIA treatment and measured after 26 days post MIA injection; format: functional; set-up: scale not given: the % may be the effect or the level left; summary of the method: as §2
[17] = system: Rattus norvegicus; assay: Chondro-protective activity in MIA-induced Sprague-Dawley rat osteoarthritis model assessed as reduction in proteoglycan loss on LFC at 1 mg, ia administered once per week for 3 weeks starting from 5 days post MIA treatment and measured after 26 days post MIA injection; format: functional; set-up: scale not given: the % may be the effect or the level left; summary of the method: as §2
[18] = system: Rattus norvegicus; assay: Chondro-protective activity in MIA-induced Sprague-Dawley rat osteoarthritis model assessed as reduction of cell loss at 0.06 mg, ia administered once per week for 3 weeks starting from 5 days post MIA treatment and measured after 26 days post MIA injection; format: functional, organism-based; summary of the method: as §2
[19] = system: Rattus norvegicus; assay: Chondro-protective activity in MIA-induced Sprague-Dawley rat osteoarthritis model assessed as reduction of bone resorption in medial femoral condyle at 0.06 mg, ia administered once per week for 3 weeks starting from 5 days post MIA treatment and measured after 26 days post MIA injection; format: functional; set-up: scale not given: the % may be the effect or the level left; summary of the method: as §2
[20] = system: Rattus norvegicus; assay: Chondro-protective activity in MIA-induced Sprague-Dawley rat osteoarthritis model assessed as reduction of bone resorption in lateral femoral condyle at 0.06 mg, ia administered once per week for 3 weeks starting from 5 days post MIA treatment and measured after 26 days post MIA injection; format: functional; set-up: scale not given: the % may be the effect or the level left; summary of the method: as §2
[21] = system: Rattus norvegicus; assay: Chondro-protective activity in MIA-induced Sprague-Dawley rat osteoarthritis model assessed as reduction of bone resorption in tibia at 0.06 mg, ia administered once per week for 3 weeks starting from 5 days post MIA treatment and measured after 26 days post MIA injection; format: functional; set-up: scale not given: the % may be the effect or the level left; summary of the method: as §2
[22] = system: Rattus norvegicus; assay: Chondro-protective activity in MIA-induced Sprague-Dawley rat osteoarthritis model assessed as reduction of osteophyte score at 0.06 mg, ia administered once per week for 3 weeks starting from 5 days post MIA treatment and measured after 26 days post MIA injection; format: functional; set-up: scale not given: the % may be the effect or the level left; summary of the method: as §2

- Stability [1]: 0.6%
Structure (SMILES): Cc1cc(CNC(=O)c2cc(C(=O)NCc3ccc(F)c(C)c3)ncn2)ccc1F

- remaining at 1 h, 1 µM [2]: 90%
Structure (SMILES): Cc1cc(CNC(=O)c2cc(C(=O)NCc3ccc(C(=O)O)cc3)ncn2)ccc1F

Second part, the compound before the results:

Structure (SMILES): C[C@@H](NC(=O)c1cc(C(=O)NCc2ccc(-c3nnn[nH]3)cc2)ncn1)c1ccccc1
- IC50 [3]: > 0.1 µM

Structure (SMILES): [2H]C([2H])(NC(=O)c1cc(C(=O)NCc2ccc(F)c(C)c2)ncn1)c1ccc(C(=O)O)cc1
- IC50 [4]: > 100 µM
- IC50 [5]: 1 µM
- IC50 [6]: 74 µM
- IC50 [7]: 98 µM
- IC50 [8]: > 100 µM
- IC50 [9]: > 100 µM
- IC50 [10]: > 100 µM
- IC50 [11]: > 100 µM
- IC50 [12]: 0.0048 µM
- IC50 [13]: > 100 µM
- remaining at 1 h, 1 µM [2]: 99%
- Activity [14]: 15%
- Activity [15]: 8%
- Activity [16]: 15%
- Activity [17]: 15%

Structure (SMILES): C[C@]12C=CC(=O)C=C1CC[C@H]1[C@@H]3C[C@@H](O)[C@](O)(C(=O)CO)[C@@]3(C)C[C@H](O)[C@@]12F [TRIAMCINOLONE]
- Activity [18]: inactive
- Activity [19]: 49%
- Activity [20]: 49%
- Activity [21]: 34%
- Activity [22]: 40%

Structure (SMILES): C[C@H](NC(=O)c1cc(C(=O)NCc2ccc(-c3nnn[nH]3)cc2)ncn1)c1ccccc1
- IC50 [3]: < 0.01 µM
